Laboratory results reported in ChEMBL document CHEMBL3120154, “2-[N-Alkyl(R-phenyl)-aminomethyl]-3-phenyl-7-trifluoromethylquinoxalines as anticancer agents inhibitors of folate enzymes” (Eur J Med Chem, 2014).

Legend:
Assay type in all cases: functional
[1] = Cytotoxicity against human OVCAR4 cells at 10^-7 M after 48 hrs by SRB assay; details: OVCAR-4, 48 h, read-out: GI
A549 = assay: Cytotoxicity against human A549 cells at 10^-7 M after 48 hrs by SRB assay; details: A549, 48 h, read-out: GI
NCI-H460 [2] = assay: Cytotoxicity against human NCI-H460 cells at 10^-7 M after 48 hrs by SRB assay; details: NCI-H460, 48 h, read-out: GI
NCI-H322M = assay: Cytotoxicity against human NCI-H322M cells at 10^-8 M after 48 hrs by SRB assay; details: read-out: GI
COLO 205 = assay: Cytotoxicity against human COLO205 cells at 10^-8 M after 48 hrs by SRB assay; details: COLO 205, 48 h, read-out: GI
CAKI-1 [3] = assay: Cytotoxicity against human Caki1 cells at 10^-7 M after 48 hrs by SRB assay; details: CAKI-1, 48 h, read-out: GI
SK-OV-3 = assay: Cytotoxicity against human SKOV3 cells at 10^-8 M after 48 hrs by SRB assay; details: SK-OV-3, 48 h, read-out: GI
OVCAR-3 = assay: Cytotoxicity against human OVCAR3 cells at 10^-8 M after 48 hrs by SRB assay; details: OVCAR-3, 48 h, read-out: GI
HCT-116 = assay: Cytotoxicity against human HCT116 cells at 10^-8 M after 48 hrs by SRB assay; details: HCT-116, 48 h, read-out: GI
[4] = Cytotoxicity against human UO31 cells at 10^-6 M after 48 hrs by SRB assay; details: UO-31, 48 h, read-out: GI
PC-3 = assay: Cytotoxicity against human PC3 cells at 10^-7 M after 48 hrs by SRB assay; details: PC-3, 48 h, read-out: GI
SNB-19 = assay: Cytotoxicity against human SNB19 cells at 10^-7 M after 48 hrs by SRB assay; details: SNB-19, 48 h, read-out: GI
HL-60(TB) = assay: Cytotoxicity against human HL-60(TB) cells at 10^-8 M after 48 hrs by SRB assay; details: HL-60, 48 h, read-out: GI
Method in brief: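 NCI 60-human-tumour-cell-line screen run over a 5-log dose range (100, 10, 1, 0.1 and 0.01 µM). Cells were exposed to drug for 48 h. Growth was estimated by sulforhodamine B protein staining. Values are percent growth inhibition at each concentration, relative to untreated control cells.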

KM12 = assay: Cytotoxicity against human KM12 cells at 10^-7 M after 48 hrs by SRB assay; details: KM12, 48 h, read-out: GI
A498 = assay: Cytotoxicity against human A498 cells at 10^-7 M after 48 hrs by SRB assay; details: A498, 48 h, read-out: GI
SR [5] = assay: Cytotoxicity against human SR cells at 10^-7 M after 48 hrs by SRB assay; details: read-out: GI
MDA-MB-435 = assay: Cytotoxicity against human MDA-MB-435 cells at 10^-8 M after 48 hrs by SRB assay; details: MDA-MB-435, 48 h, read-out: GI
HT-29 [6] = assay: Cytotoxicity against human HT-29 cells at 10^-7 M after 48 hrs by SRB assay; details: HT-29, 48 h, read-out: GI
[7] = Cytotoxicity against human UO31 cells at 10^-7 M after 48 hrs by SRB assay; details: UO-31, 48 h, read-out: GI
NCI/ADR-RES = assay: Cytotoxicity against human NCI/ADR-RES cells at 10^-8 M after 48 hrs by SRB assay; details: read-out: GI
BT-549 = assay: Cytotoxicity against human BT549 cells at 10^-7 M after 48 hrs by SRB assay; details: BT-549, 48 h, read-out: GI
SR [8] = assay: Cytotoxicity against human SR cells at 10^-5 M after 48 hrs by SRB assay; details: read-out: GI
HT-29 [9] = assay: Cytotoxicity against human HT-29 cells at 10^-8 M after 48 hrs by SRB assay; details: HT-29, 48 h, read-out: GI
[10] = Cytotoxicity against human EKVX cells at 10^-8 M after 48 hrs by SRB assay; details: read-out: GI
MOLT-4 = assay: Cytotoxicity against human MOLT4 cells at 10^-7 M after 48 hrs by SRB assay; details: MOLT-4, 48 h, read-out: GI
[11] = Cytotoxicity against human Hs578T cells at 10^-7 M after 48 hrs by SRB assay; details: Hs-578T, read-out: GI
CAKI-1 [12] = assay: Cytotoxicity against human Caki1 cells at 10^-8 M after 48 hrs by SRB assay; details: CAKI-1, 48 h, read-out: GI
SK-MEL-5 = assay: Cytotoxicity against human SK-MEL-5 cells at 10^-7 M after 48 hrs by SRB assay; details: SK-MEL-5, 48 h, read-out: GI
[13] = Cytotoxicity against human UACC257 cells at 10^-8 M after 48 hrs by SRB assay; details: UACC-257, 48 h, read-out: GI
T47D = assay: Cytotoxicity against human T47D cells at 10^-8 M after 48 hrs by SRB assay; details: read-out: GI
K562 = assay: Cytotoxicity against human K562 cells at 10^-7 M after 48 hrs by SRB assay; details: K562, 48 h, read-out: GI
SN12C = assay: Cytotoxicity against human SN12C cells at 10^-7 M after 48 hrs by SRB assay; details: read-out: GI
[14] = Cytotoxicity against human UACC257 cells after 48 hrs by SRB assay; details: UACC-257, 48 h
OVCAR-8 = assay: Cytotoxicity against human OVCAR8 cells after 48 hrs by SRB assay; details: OVCAR-8, 48 h
SNB-75 = assay: Cytotoxicity against human SNB75 cells at 10^-7 M after 48 hrs by SRB assay; details: SNB-75, 48 h, read-out: GI
SF-295 = assay: Cytotoxicity against human SF295 cells at 10^-7 M after 48 hrs by SRB assay; details: SF-295, 48 h, read-out: GI
NCI-H23 = assay: Cytotoxicity against human NCI-H23 cells at 10^-8 M after 48 hrs by SRB assay; details: NCI-H23, 48 h, read-out: GI
SK-MEL-2 = assay: Cytotoxicity against human SK-MEL-2 cells at 10^-7 M after 48 hrs by SRB assay; details: SK-MEL-2, 48 h, read-out: GI
[15] = Cytotoxicity against human OVCAR4 cells at 10^-8 M after 48 hrs by SRB assay; details: OVCAR-4, 48 h, read-out: GI
NCI-H460 [16] = assay: Cytotoxicity against human NCI-H460 cells at 10^-8 M after 48 hrs by SRB assay; details: NCI-H460, 48 h, read-out: GI
Malme-3M = assay: Cytotoxicity against human MALME-3M cells at 10^-5 M after 48 hrs by SRB assay; details: read-out: GI

CCN(Cc1nc2cc(C(F)(F)F)ccc2nc1-c1ccccc1)c1ccc(OC)c(OC)c1 showed an inhibition of growth at 0.1 µM [1] of under 40%, an inhibition of growth at 0.1 µM (A549) of 42% and an inhibition of growth at 0.1 µM (NCI-H460 [2]) of under 40%. The inhibition of growth at 0.01 µM (NCI-H322M) was under 40%, the inhibition of growth at 0.01 µM (COLO 205) was under 40% and the inhibition of growth at 0.1 µM (CAKI-1 [3]) was under 40%. For the same compound, the inhibition of growth at 0.01 µM (SK-OV-3) was under 40%, the inhibition of growth at 0.01 µM (OVCAR-3) was under 40% and the inhibition of growth at 0.01 µM (HCT-116) was under 40%. The inhibition of growth at 1 µM [4] was under 40%, the inhibition of growth at 0.1 µM (PC-3) was under 40% and the inhibition of growth at 0.1 µM (SNB-19) was under 40%. For the same compound, the inhibition of growth at 0.01 µM (HL-60(TB)) was under 40%, the inhibition of growth at 0.1 µM (KM12) was under 40% and the inhibition of growth at 0.1 µM (A498) was under 40%. It also gave an inhibition of growth at 0.1 µM (SR [5]) of under 40%, an inhibition of growth at 0.01 µM (MDA-MB-435) of under 40% and an inhibition of growth at 0.1 µM (HT-29 [6]) of under 40%. For the same compound, the inhibition of growth at 0.1 µM [7] was under 40%, the inhibition of growth at 0.01 µM (NCI/ADR-RES) was under 40% and the inhibition of growth at 0.1 µM (BT-549) was under 40%. It also gave an inhibition of growth at 10 µM (SR [8]) of 56%, an inhibition of growth at 0.01 µM (HT-29 [9]) of under 40% and an inhibition of growth at 0.01 µM [10] of under 40%. The inhibition of growth at 0.1 µM (MOLT-4) was under 40%, the inhibition of growth at 0.1 µM [11] was under 40% and the inhibition of growth at 0.01 µM (CAKI-1 [12]) was under 40%. The inhibition of growth at 0.1 µM (SK-MEL-5) was under 40%, the inhibition of growth at 0.01 µM [13] was 39% and the inhibition of growth at 0.01 µM (T47D) was under 40%. For the same compound, the inhibition of growth at 0.1 µM (K562) was under 40%, the inhibition of growth at 0.1 µM (SN12C) was under 40% and the GI50 [14] was 25.1 nM. The GI50 (OVCAR-8) was 1510 nM, the inhibition of growth at 0.1 µM (SNB-75) was under 40% and the inhibition of growth at 0.1 µM (SF-295) was under 40%. For the same compound, the inhibition of growth at 0.01 µM (NCI-H23) was under 40%, the inhibition of growth at 0.1 µM (SK-MEL-2) was under 40% and the inhibition of growth at 0.01 µM [15] was under 40%. For the same compound, the inhibition of growth at 0.01 µM (NCI-H460 [16]) was under 40%.
With C#CCN(Cc1nc2cc(C(F)(F)F)ccc2nc1-c1ccccc1)c1ccc(C)cc1 the inhibition of growth at 10 µM (Malme-3M) was 41%.
